Source: ChEMBL document CHEMBL1141369, “Salinosporamides D-J from the marine actinomycete Salinispora tropica, bromosalinosporamide, and thioester derivatives are potent inhibitors of the 20S proteasome” (J Nat Prod, 2007)

Test system: not listed separately
Experiment: Inhibition of CT-L activity of rabbit muscle 20S proteasome
Assay type: tissue-based, Oryctolagus cuniculus, Muscle tissue
How it was run: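 Serially diluted compound added in duplicate and preincubated 5 min at 37 °C. Reaction started with Suc-LLVY-AMC at 20 µM final, fluorescence read at ex 390/em 460 nm. IC50 from sigmoidal variable-slope fit, mean ± SD of at least three independent experiments.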

| SMILES | IC50 [nM] |
| --- | --- |
| COC(=O)CCSC(=O)[C@]1([C@@H](O)[C@@H]2C=CCCC2)NC(=O)[C@@H]2CCO[C@@]21C | 230 |
| COC(=O)CCSC(=O)[C@]1([C@@H](O)[C@@H]2C=CCCC2)NC(=O)[C@H](CCCl)[C@]1(C)O | 9.3 |
| C[C@@]12OC(=O)[C@]1(CC1C=CCCC1)NC(=O)[C@@H]2CCCl (stereo not given in full) [SALINOSPORAMIDE J] | 52 |
| COC(=O)[C@@H](CSC(=O)[C@]1([C@@H](O)[C@@H]2C=CCCC2)NC(=O)[C@H](CCCl)[C@]1(C)O)NC(C)=O | 4 |
| CC[C@H]1C(=O)N[C@](C(=O)SCCC(=O)OC)([C@@H](O)[C@@H]2C=CCCC2)[C@@]1(C)O | 50 |

Test system: RPMI-8226
Experiment: Cytotoxicity against human RPMI 8226 cells
Assay type: cell-based
How it was run: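 Seeded at 2 × 10^4 cells/well, then serially diluted compound added in triplicate for 48 h. Growth read by resazurin reduction (fluorescence). IC50 = concentration giving 50% of maximal observed growth inhibition, from sigmoidal dose-response fit.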

| SMILES | IC50 [nM] |
| --- | --- |
| COC(=O)CCSC(=O)[C@]1([C@@H](O)[C@@H]2C=CCCC2)NC(=O)[C@@H]2CCO[C@@]21C | 7500 |
| COC(=O)CCSC(=O)[C@]1([C@@H](O)[C@@H]2C=CCCC2)NC(=O)[C@H](CCCl)[C@]1(C)O | 11 |
| C[C@@]12OC(=O)[C@]1(CC1C=CCCC1)NC(=O)[C@@H]2CCCl (stereo not given in full) [SALINOSPORAMIDE J] | 250 |
| COC(=O)[C@@H](CSC(=O)[C@]1([C@@H](O)[C@@H]2C=CCCC2)NC(=O)[C@H](CCCl)[C@]1(C)O)NC(C)=O | 9.7 |
| CC[C@H]1C(=O)N[C@](C(=O)SCCC(=O)OC)([C@@H](O)[C@@H]2C=CCCC2)[C@@]1(C)O | 8000 |
